Experiments:
Format in all cases: functional
Leukemia cell = assay: Growth inhibition of human Leukemia cells after 48 hrs
In short: (§1)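 NCI in vitro human tumour cell line screen (about 60 lines, nine subpanels). Compounds dissolved in DMSO, diluted in phosphate-buffered saline (final DMSO under 1%), tested at five concentrations from 0.01 to 100, in duplicate wells. Cells at 6 × 10⁴ cells/mL, 37 °C, 5% CO₂, 48 h. GI50 (50% decrease in net growth) taken from log concentration versus % growth inhibition curves; subpanel values are subpanel mean-graph midpoints.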

HCC 2998 = assay: Growth inhibition of human HCC2998 cells after 48 hrs; settings: HCC 2998, 48 h; in short: as §1
NSCLC = assay: Growth inhibition of human NSCLC cell after 48 hrs; in short: as §1
[1] = Growth inhibition of human Breast cancer cells after 48 hrs; settings: Cancer cell lines; in short: as §1
[2] = Growth inhibition of human Colon cancer cells after 48 hrs; settings: Cancer cell lines; in short: as §1
[3] = Growth inhibition of human CNS cancer cells after 48 hrs; settings: Cancer cell lines; in short: as §1
[4] = Growth inhibition of human Ovarian cancer cells after 48 hrs; settings: Cancer cell lines; in short: as §1
MCF7 = assay: Growth inhibition of human MCF7 cells after 48 hrs; settings: MCF7, 48 h; in short: as §1
[5] = Growth inhibition of human Renal cancer cells after 48 hrs; settings: Cancer cell lines; in short: as §1
[6] = Growth inhibition of human Prostate cancer cells after 48 hrs; settings: Cancer cell lines; in short: as §1
Melanoma cell = assay: Growth inhibition of human Melanoma cells after 48 hrs; in short: as §1
EKVX = assay: Growth inhibition of human EKVX cells after 48 hrs; in short: as §1
OVCAR-3 = assay: Growth inhibition of human OVCAR-3 cells after 48 hrs; settings: OVCAR-3, 48 h; in short: as §1
UACC-257 = assay: Growth inhibition of human UACC257 cells after 48 hrs; settings: UACC-257, 48 h; in short: as §1

| SMILES | GI50 (Leukemia cell) | GI50 (HCC 2998) | GI50 (NSCLC) | GI50 [1] | GI50 [2] | GI50 [3] | GI50 [4] | GI50 (MCF7) | GI50 [5] | GI50 [6] | GI50 (Melanoma cell) | GI50 (EKVX) | GI50 (OVCAR-3) | GI50 (UACC-257) |
| --- | --- | --- | --- | --- | --- | --- | --- | --- | --- | --- | --- | --- | --- | --- |
| NNC(=O)c1c(NC(=O)NS(=O)(=O)c2ccccc2)sc2c1CCCCC2 | 30.3 µM | 0.9 µM | 10.5 µM | 4.5 µM | 3.5 µM | > 100 µM | 1.5 µM | 4.2 µM | > 100 µM | 15.8 µM | 4.5 µM | > 100 µM | > 100 µM | 2.8 µM |
| O=c1[nH]c2sc3c(c2c(=O)n1S(=O)(=O)c1ccccc1)CCCCC3 | 42.2 µM | 19.5 µM | 9.3 µM | 22.5 µM | 20.5 µM | 81.3 µM | 34.2 µM | > 100 µM | 50.2 µM | 34.2 µM | 26.2 µM | 3.8 µM | > 100 µM | > 100 µM |
| O=C(Nc1sc2c(c1C(=O)NNc1ccccc1)CCCCC2)NS(=O)(=O)c1ccccc1 | 18.6 µM | 6.3 µM | 16 µM | 18.5 µM | 7 µM | 30.9 µM | 15.2 µM | > 100 µM | 26.3 µM | > 100 µM | 32.3 µM | > 100 µM | 15.2 µM | > 100 µM |
| CCCCNC(=O)c1c(NC(=O)NS(=O)(=O)c2ccccc2)sc2c1CCCCC2 | > 100 µM | – | 30.3 µM | 85.2 µM | 65.2 µM | 85.3 µM | > 100 µM | – | 72.3 µM | 92.6 µM | 76.7 µM | – | – | – |
| O=C(Nc1sc2c(c1C(=O)NNc1ccc(Cl)cc1)CCCCC2)NS(=O)(=O)c1ccccc1 | 30.6 µM | 2.9 µM | 8.6 µM | 5.9 µM | 1.2 µM | 12 µM | 7.5 µM | 8.3 µM | > 100 µM | 14.5 µM | 4.2 µM | > 100 µM | > 100 µM | > 100 µM |
| CCCNC(=O)c1c(NC(=O)NS(=O)(=O)c2ccccc2)sc2c1CCCCC2 | 42.2 µM | > 100 µM | 54.2 µM | 70.3 µM | 85.3 µM | 72.5 µM | 76.5 µM | > 100 µM | 80.3 µM | 90.2 µM | 65.3 µM | 6.2 µM | > 100 µM | > 100 µM |
| O=C(Nc1sc2c(c1C(=O)N1CCN(c3ccccc3)CC1)CCCCC2)NS(=O)(=O)c1ccccc1 | > 100 µM | 16.9 µM | 36.2 µM | 58.2 µM | 11.5 µM | 55.8 µM | 36.2 µM | > 100 µM | 65.2 µM | 60.3 µM | 52.3 µM | > 100 µM | 11.9 µM | > 100 µM |
| O=C(Nc1sc2c(c1C(=O)NNc1ccc(Br)cc1)CCCCC2)NS(=O)(=O)c1ccccc1 | > 100 µM | 1.6 µM | 11.5 µM | 5.3 µM | 1.6 µM | 25.5 µM | 10.2 µM | > 100 µM | 11.5 µM | > 100 µM | 31.3 µM | > 100 µM | 14.8 µM | > 100 µM |
| CN1CCN(C(=O)c2c(NC(=O)NS(=O)(=O)c3ccccc3)sc3c2CCCCC3)CC1 | > 100 µM | 15.3 µM | 22.3 µM | 49.2 µM | 9.2 µM | 56.2 µM | 31.3 µM | > 100 µM | 42.3 µM | 80.2 µM | 61.2 µM | > 100 µM | > 100 µM | > 100 µM |

From ChEMBL document CHEMBL1154725, “Synthesis and antitumor evaluation of novel diarylsulfonylurea derivatives: molecular modeling applications” (2010)
